According to ChEMBL document CHEMBL1773060, “Two-step synthesis of novel, bioactive derivatives of the ubiquitous cofactor nicotinamide adenine dinucleotide (NAD)” (J Med Chem, 2011):
Each block holds one compound with its values, some of them ahead of it.

Columns and labels:
[1] = target: T1, NAD-dependent protein deacetylase sirtuin-2 (Homo sapiens, UniProt Q8IXJ6); experiment: Inhibition of human recombinant N-terminally His6-tagged SIRT2 after 4 hrs by homogeneous fluorescent deacetylase assay
T1 sequence (Q8IXJ6 whole entry): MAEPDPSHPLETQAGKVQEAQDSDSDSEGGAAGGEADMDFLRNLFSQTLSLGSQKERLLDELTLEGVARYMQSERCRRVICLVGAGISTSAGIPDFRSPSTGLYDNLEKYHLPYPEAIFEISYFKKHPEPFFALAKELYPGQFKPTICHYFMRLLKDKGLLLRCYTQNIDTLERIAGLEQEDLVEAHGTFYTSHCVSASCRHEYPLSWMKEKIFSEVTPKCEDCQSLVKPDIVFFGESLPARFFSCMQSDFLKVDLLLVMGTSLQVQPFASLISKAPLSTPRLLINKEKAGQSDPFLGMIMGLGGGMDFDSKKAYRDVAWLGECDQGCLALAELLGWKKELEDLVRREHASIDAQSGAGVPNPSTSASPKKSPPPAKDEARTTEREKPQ
Summary of the method: (§1)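 Recombinant enzyme incubated with Z-(Ac)Lys-AMC (10.5 μM), NAD (500 μM) and inhibitor added from DMSO stock, 4 h at 37 °C. Enzyme amount set for 10–30% substrate conversion without inhibitor. Trypsin (1 mg/mL) plus nicotinamide (8 mM) added, 20 min at 37 °C. Fluorescence read at ex 390/em 460 nm. Inhibition calculated from remaining substrate versus no-inhibitor control. Run at least in duplicate.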

[2] = target: T2, NAD-dependent protein deacetylase sirtuin-1 (Homo sapiens, UniProt Q96EB6); experiment: Inhibition of human recombinant GST-tagged SIRT1 after 4 hrs by homogeneous fluorescent deacetylase assay; summary of the method: as §1
T2 sequence (Q96EB6 whole entry): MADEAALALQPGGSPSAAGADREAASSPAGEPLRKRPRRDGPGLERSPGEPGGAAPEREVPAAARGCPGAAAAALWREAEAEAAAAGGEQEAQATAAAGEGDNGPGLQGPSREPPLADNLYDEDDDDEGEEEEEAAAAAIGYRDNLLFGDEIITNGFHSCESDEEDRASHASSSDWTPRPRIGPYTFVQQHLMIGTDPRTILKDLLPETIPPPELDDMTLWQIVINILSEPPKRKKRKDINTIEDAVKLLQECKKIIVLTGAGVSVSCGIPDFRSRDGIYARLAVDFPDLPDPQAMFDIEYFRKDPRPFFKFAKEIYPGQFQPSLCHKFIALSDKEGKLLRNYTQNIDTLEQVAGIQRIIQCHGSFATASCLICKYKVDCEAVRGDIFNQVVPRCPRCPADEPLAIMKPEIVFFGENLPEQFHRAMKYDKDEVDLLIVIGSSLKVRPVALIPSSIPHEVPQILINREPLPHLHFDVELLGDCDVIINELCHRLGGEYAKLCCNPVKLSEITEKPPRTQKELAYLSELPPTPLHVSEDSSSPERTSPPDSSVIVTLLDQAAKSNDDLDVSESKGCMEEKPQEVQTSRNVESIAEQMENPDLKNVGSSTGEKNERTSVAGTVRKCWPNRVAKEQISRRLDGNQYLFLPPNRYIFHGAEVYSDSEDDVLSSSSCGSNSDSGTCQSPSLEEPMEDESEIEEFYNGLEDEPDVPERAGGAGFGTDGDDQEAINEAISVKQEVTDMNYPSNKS

Structure (SMILES): NC(=O)c1ccc[n+]([C@@H]2O[C@H](COP(=O)([O-])OP(=O)(O)OC[C@H]3O[C@@H](n4c(-c5ccccc5)nc5c(N)ncnc54)[C@H](O)[C@@H]3O)[C@@H](O)[C@H]2O)c1
IC50 [1]: 123 µM

Structure (SMILES): NC(=O)c1ccc[n+]([C@@H]2O[C@H](COP(=O)([O-])OP(=O)(O)OC[C@H]3O[C@@H](n4c(Br)nc5c(N)ncnc54)[C@H](O)[C@@H]3O)[C@@H](O)[C@H]2O)c1
IC50 [1]: 28 µM

Second part, the compound after the results:

IC50 [1]: 43 µM
Structure (SMILES): COc1ccc(-c2nc3c(N)ncnc3n2[C@@H]2O[C@H](COP(=O)(O)OP(=O)([O-])OC[C@H]3O[C@@H]([n+]4cccc(C(N)=O)c4)[C@H](O)[C@@H]3O)[C@@H](O)[C@H]2O)cc1

IC50 [2]: 31 µM
IC50 [1]: 29 µM
Structure (SMILES): Nc1ncnc2c1nc(-c1ccccc1)n2[C@@H]1O[C@H](COP(=O)(O)O)[C@@H](O)[C@H]1O

IC50 [1]: 35 µM
Structure (SMILES): NC(=O)c1ccc[n+]([C@@H]2O[C@H](COP(=O)([O-])OP(=O)(O)OC[C@H]3O[C@@H](n4c(-c5ccc(Cl)cc5)nc5c(N)ncnc54)[C@H](O)[C@@H]3O)[C@@H](O)[C@H]2O)c1

IC50 [1]: 52 µM
Structure (SMILES): Cc1ccc(-c2nc3c(N)ncnc3n2[C@@H]2O[C@H](COP(=O)(O)OP(=O)([O-])OC[C@H]3O[C@@H]([n+]4cccc(C(N)=O)c4)[C@H](O)[C@@H]3O)[C@@H](O)[C@H]2O)cc1
